The source made the active and inactive calls. The rule behind the calls is not given here. Non-standard residues stand in square brackets, D forms with d. Residues, ends and D or L forms follow the SMILES beside them. *: point of attachment. Phe(4-guanidino) = N=C(N)Nc1ccc(C[C@H](N)C(=O)O)cc1; Phe(3-CN) = N#Cc1cccc(C[C@H](N)C(=O)O)c1; Phe(4-CN) = N#Cc1ccc(C[C@H](N)C(=O)O)cc1; Phe(4-NH2) = Nc1ccc(C[C@H](N)C(=O)O)cc1; Hydrocinnamoyl = O=C(CCc1ccccc1)*; 3Pal = N[C@@H](Cc1cccnc1)C(=O)O; 4Pal = N[C@@H](Cc1ccncc1)C(=O)O; Phg = N[C@H](C(=O)O)c1ccccc1; Bz = O=C(c1ccccc1)*
Key:
dengue virus type 2 [1] = assay: Inhibition of Dengue virus (serotype 2) NS2B-NS3 protease at 50 uM preincubated with protein for 15 mins followed by Abz-Nle-Lys-Arg-Arg-Ser-3-(NO2)Tyr substrate addition measured by continuous fluorometric analysis
In short: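 Continuous FRET assay in 50 mM Tris-HCl pH 9.0, 10% ethylene glycol, 0.0016% Brij 58. DENV2 protease (100 nM) was preincubated 15 min with inhibitor (50 μM final), then Abz-Nle-Lys-Arg-Arg-Ser-3-(NO2)Tyr (50 μM final; Km 105 μM) was added. Read at ex 320/em 405 nm as slope over 15 min, relative to an uninhibited control. Triplicate.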

[2] = biological target: Genome polyprotein (West Nile virus) (UniProt P06935); assay: Inhibition of West Nile virus NS2B-NS3 protease at 50 uM preincubated with protein for 15 mins followed by Abz-Gly-Leu-Lys-Arg-Gly-Gly-3-(NO2)-Tyr substrate addition measured by continuous fluorometric analysis
In short: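 WNV NS2B-NS3pro (150 nM) was preincubated 15 min with inhibitor (50 μM final) in 50 mM Tris-HCl pH 9.0, 10% ethylene glycol, 0.0016% Brij 58. Abz-Gly-Leu-Lys-Arg-Gly-Gly-3-(NO2)-Tyr (50 μM; Km 212 μM) started the reaction. Continuous read at ex 320/em 405 nm for 15 min against an uninhibited control. Triplicate.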

Prothrombin = Prothrombin (Homo sapiens, UniProt P00734); assay: Inhibition of human thrombin at 25 uM preincubated with protein for 15 mins followed by boc-Val-Pro-Arg-AMC substrate addition measured after 10 mins by continuous fluorometric analysis
Trypsin [3] = biological target: T1, Trypsin (Homo sapiens, UniProt P07477+P07478+P35030); assay: Inhibition of trypsin (unknown origin) at 50 uM preincubated with protein for 15 mins followed by boc-Val-Pro-Arg-AMC substrate addition measured by continuous fluorometric analysis; assay type: protein assay
In short: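 Trypsin (1 nM) was preincubated 15 min with inhibitor (50 μM final) in 50 mM Tris-HCl pH 7.5, 150 mM NaCl, 0.05% Tween 20. boc-Val-Pro-Arg-AMC (50 μM final) was added. Continuous fluorescence at ex 355/em 460 nm; rate compared with an uninhibited control. Triplicate.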

Genome polyprotein = Genome polyprotein (West Nile virus, UniProt P06935); assay: Inhibition of West Nile virus NS2B-NS3 protease preincubated with protein for 15 mins followed by Abz-Gly-Leu-Lys-Arg-Gly-Gly-3-(NO2)-Tyr substrate addition measured by continuous fluorometric analysis
In short: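 WNV protease (150 nM), 15-min preincubation with inhibitor in pH 9.0 Tris buffer, then 50 μM FRET substrate. Read at ex 320/em 405 nm. Done for compounds with ≥90% single-point inhibition, using graded inhibitor concentrations in triplicate, with the curve fitted.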

[4] = Permeability of the compound at 200 uM incubated for 5 hrs by PAMPA; assay type: physicochemical
In short: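 PAMPA in PBS: donor wells held 200 μM compound (triplicate) against PBS acceptor, 5 h at room temperature. Donor and acceptor concentrations were quantified by RP-18 HPLC-UV against calibration curves (10–200 μM). Pe and membrane retention were calculated by a literature method. Amiloride, caffeine, famotidine, furosemide and phenytoin served as references.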

[5] = Inhibition of Dengue virus (serotype 2) NS2B-NS3 protease preincubated with protein for 15 mins followed by Abz-Nle-Lys-Arg-Arg-Ser-3-(NO2)Tyr substrate addition measured by continuous fluorometric analysis; set-up: species or system dengue virus type 2
In short: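 DENV2 protease (100 nM) in Tris-HCl pH 9.0/ethylene glycol/Brij 58 buffer, preincubated 15 min with inhibitor, then 50 μM FRET substrate added. Read at ex 320/em 405 nm over 15 min. Done for compounds with ≥70% inhibition, using series of 0–2.5, 0–6 or 0–30 μM, in triplicate, with nonlinear fitting. Ki came from substrate at 50–200 μM via Cheng–Prusoff.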

[6] = Cytotoxicity against human HuH7 cells at 50 uM incubated for 48 hrs measured by Cell-Titer Glo Luminescent viability Assay; assay type: cell-based; details: huh-7, 48 h
dengue virus type 2 [7] = assay: Antiviral activity against wild type Dengue virus (serotype 2) infected in human Huh-7 cells assessed as inhibition of viral replication at 50 uM incubated for 48 hrs measured by Cell-Titer Glo Luminescent viability assay; assay type: functional; details: Huh-7, 48 h
[8] = Half life in Sprague-Dawley rat liver microsomes at 100 uM incubated for 30 mins by HPLC analysis; assay type: ADME
In short: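 Pooled male Sprague-Dawley rat liver microsomes (0.2 mg/mL protein) with NADPH (5 mM) in DPBS, preincubated 15 min at 37 °C. Compound (100 μM) was then incubated 30 min at 37 °C. Aliquots at 0, 2, 5, 10, 20 and 30 min were quenched with acetonitrile, iced, and centrifuged. Parent remaining was measured by RP-HPLC-UV peak area versus reference. Testosterone served as activity control.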

Trypsin [9] = biological target: T1, Trypsin; assay: Inhibition of trypsin (unknown origin) preincubated with protein for 15 mins followed by boc-Val-Pro-Arg-AMC substrate addition measured by continuous fluorometric analysis; assay type: protein assay

Chain of Genome polyprotein (West Nile virus) (P06935 whole entry): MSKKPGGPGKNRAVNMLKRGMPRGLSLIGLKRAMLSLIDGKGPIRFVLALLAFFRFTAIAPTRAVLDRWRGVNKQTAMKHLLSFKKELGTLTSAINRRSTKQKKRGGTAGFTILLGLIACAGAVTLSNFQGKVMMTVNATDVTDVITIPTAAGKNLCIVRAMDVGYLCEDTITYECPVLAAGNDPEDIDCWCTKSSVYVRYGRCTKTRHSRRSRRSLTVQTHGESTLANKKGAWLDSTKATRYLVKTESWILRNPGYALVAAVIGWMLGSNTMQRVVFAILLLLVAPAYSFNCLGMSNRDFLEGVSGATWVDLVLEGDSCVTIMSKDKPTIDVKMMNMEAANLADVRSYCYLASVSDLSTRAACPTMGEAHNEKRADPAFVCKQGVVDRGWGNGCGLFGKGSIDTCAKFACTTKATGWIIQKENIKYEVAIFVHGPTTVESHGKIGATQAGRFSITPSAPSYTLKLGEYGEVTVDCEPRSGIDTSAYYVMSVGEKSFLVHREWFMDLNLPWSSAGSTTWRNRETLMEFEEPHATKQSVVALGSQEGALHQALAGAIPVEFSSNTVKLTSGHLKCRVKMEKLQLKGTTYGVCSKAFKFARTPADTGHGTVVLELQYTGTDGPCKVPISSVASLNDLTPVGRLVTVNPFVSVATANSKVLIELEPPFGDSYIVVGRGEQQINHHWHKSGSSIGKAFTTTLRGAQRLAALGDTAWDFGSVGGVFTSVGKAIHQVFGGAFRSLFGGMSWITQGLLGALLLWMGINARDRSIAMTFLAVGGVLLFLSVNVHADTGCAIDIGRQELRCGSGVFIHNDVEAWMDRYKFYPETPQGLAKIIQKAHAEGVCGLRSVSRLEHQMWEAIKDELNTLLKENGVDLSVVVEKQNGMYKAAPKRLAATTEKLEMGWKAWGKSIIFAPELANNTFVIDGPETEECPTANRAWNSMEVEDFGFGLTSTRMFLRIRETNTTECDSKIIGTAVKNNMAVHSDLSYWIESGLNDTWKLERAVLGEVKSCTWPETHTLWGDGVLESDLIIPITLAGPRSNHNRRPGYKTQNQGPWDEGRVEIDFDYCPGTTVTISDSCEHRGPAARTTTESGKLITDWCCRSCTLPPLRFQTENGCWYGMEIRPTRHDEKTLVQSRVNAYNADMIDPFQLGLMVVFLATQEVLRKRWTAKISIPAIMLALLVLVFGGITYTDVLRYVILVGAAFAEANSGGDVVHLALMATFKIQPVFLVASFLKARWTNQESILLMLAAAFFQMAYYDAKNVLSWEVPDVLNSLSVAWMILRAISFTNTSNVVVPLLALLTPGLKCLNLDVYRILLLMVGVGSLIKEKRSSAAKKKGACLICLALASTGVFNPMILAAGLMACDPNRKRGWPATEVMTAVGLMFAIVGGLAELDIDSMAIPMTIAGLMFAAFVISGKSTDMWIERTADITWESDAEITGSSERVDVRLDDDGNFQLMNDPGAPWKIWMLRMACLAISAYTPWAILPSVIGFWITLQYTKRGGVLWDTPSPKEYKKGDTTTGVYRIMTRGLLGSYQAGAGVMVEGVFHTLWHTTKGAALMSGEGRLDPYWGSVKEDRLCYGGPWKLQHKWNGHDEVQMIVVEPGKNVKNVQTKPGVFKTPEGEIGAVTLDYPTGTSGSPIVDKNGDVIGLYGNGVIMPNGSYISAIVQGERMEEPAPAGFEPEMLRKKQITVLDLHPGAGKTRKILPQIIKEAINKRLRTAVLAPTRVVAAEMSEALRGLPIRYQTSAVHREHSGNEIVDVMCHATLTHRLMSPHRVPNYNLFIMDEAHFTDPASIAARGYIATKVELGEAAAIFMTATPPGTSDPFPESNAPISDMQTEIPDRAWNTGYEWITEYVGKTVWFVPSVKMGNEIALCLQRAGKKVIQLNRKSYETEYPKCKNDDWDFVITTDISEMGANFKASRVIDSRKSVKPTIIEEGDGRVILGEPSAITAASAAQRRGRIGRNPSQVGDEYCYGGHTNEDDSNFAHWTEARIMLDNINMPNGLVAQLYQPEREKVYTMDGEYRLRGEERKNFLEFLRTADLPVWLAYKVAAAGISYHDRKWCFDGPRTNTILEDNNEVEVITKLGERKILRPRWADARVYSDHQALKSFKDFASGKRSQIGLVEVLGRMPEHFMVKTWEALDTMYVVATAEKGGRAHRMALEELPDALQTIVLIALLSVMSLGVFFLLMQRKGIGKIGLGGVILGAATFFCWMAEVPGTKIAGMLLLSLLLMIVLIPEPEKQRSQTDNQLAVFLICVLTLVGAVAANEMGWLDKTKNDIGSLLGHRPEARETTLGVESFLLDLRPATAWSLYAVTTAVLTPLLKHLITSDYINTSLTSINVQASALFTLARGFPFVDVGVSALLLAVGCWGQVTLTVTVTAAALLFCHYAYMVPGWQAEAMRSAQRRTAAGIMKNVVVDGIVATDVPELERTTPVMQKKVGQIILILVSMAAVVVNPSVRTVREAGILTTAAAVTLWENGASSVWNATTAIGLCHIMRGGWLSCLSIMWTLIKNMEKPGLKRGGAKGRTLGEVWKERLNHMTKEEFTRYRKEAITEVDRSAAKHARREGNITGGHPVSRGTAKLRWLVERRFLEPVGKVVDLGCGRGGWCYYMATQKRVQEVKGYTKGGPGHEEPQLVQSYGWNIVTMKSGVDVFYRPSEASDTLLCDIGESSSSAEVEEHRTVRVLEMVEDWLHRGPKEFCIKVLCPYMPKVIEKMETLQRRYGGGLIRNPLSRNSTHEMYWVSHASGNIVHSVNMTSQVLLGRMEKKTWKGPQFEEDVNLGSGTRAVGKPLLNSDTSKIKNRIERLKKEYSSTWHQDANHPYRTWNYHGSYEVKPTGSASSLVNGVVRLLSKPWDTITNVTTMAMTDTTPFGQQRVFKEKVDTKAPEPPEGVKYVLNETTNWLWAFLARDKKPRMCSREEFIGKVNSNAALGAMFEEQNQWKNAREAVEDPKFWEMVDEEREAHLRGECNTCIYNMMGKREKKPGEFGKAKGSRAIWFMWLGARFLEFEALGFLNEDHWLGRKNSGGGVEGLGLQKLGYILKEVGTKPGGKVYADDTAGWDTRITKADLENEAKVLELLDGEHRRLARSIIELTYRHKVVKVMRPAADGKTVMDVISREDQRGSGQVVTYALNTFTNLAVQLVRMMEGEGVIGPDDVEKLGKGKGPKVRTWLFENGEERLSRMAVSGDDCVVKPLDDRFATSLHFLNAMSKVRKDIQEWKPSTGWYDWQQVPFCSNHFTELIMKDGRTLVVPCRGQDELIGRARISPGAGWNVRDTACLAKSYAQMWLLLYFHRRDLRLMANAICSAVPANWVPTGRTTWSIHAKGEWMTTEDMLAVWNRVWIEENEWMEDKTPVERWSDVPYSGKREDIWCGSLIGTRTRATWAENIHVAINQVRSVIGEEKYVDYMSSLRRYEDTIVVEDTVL
Chain of Genome polyprotein (P06935 1371-1501 limits assumed): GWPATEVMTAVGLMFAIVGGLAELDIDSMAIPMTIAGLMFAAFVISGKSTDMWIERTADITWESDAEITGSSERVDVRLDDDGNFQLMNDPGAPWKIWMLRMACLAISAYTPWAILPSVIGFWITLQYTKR
Chain of Genome polyprotein (P06935 1502-2120 limits assumed): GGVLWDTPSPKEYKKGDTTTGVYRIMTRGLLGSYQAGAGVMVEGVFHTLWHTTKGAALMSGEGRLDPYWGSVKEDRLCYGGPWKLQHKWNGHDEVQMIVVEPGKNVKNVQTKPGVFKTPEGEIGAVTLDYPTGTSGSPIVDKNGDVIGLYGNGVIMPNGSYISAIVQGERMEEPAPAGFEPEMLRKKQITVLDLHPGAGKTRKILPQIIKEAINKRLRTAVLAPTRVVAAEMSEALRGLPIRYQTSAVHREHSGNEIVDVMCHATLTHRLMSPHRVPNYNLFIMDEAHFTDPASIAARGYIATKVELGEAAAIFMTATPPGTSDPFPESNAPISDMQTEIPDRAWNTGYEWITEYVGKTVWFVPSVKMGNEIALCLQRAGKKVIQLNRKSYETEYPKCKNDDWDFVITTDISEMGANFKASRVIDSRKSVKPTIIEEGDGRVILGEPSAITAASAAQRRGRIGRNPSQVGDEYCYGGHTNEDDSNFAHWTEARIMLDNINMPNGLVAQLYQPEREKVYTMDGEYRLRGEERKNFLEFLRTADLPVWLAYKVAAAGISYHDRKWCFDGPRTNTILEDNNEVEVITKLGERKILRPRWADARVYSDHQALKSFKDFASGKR

Row | SMILES | inhibition (dengue virus type 2 [1]) | inhibition [2] | inhibition (Prothrombin) | inhibition (Trypsin [3]) | IC50 (Genome polyprotein) | permeability [4] | IC50 [5] | Activity [6] | inhibition at 50 µM (dengue virus type 2 [7]) | Ki [5] | half-life at 100 µM [8] | IC50 (Trypsin [9])
1 | CC(=O)Nc1ccc(C[C@H](NC(=O)c2ccccc2)C(=O)N[C@@H](CCCCN)C(=O)N[C@H](C(N)=O)c2ccccc2)cc1 (Bz-[Phe(4-NH2)](Ac)-Lys-[Phg]-NH2) | 34.8% | 93.7% | 7.4% | 0% | 3850 nM | impermeable | – | – | – | – | – | –
2 | N=C(N)c1cccc(C[C@H](NC(=O)c2ccccc2)C(=O)N[C@@H](CCCCN)C(=O)N[C@H](C(N)=O)c2ccccc2)c1 | 94% | 39.5% | 71.1% | 37% | – | impermeable | 3070 nM | – | – | – | – | –
3 | N=C(N)NCCC[C@H](NC(=O)c1ccc(C(F)(F)F)cc1)C(=O)N[C@@H](CCCCN)C(=O)N[C@H](C(N)=O)c1ccccc1 | 98.7% | 85.3% | 7.7% | 11.5% | – | – | 1020 nM | – | – | – | – | –
4 | N=C(N)Nc1ccc(C[C@H](NC(=O)c2ccccc2)C(=O)N[C@@H](CCCCN)C(=O)N[C@H](C(N)=O)c2ccccc2)cc1 (Bz-[Phe(4-guanidino)]-Lys-[Phg]-NH2) | 99.9% | 64.7% | 7.6% | 16.2% | – | impermeable | 580 nM | – | – | – | – | –
5 | NCCCC[C@H](NC(=O)[C@H](Cc1ccc(N)cc1)NC(=O)c1ccccc1)C(=O)N[C@H](C(N)=O)c1ccccc1 (Bz-[Phe(4-NH2)]-Lys-[Phg]-NH2) | 21.1% | 23.8% | 2.3% | 0% | – | – | – | – | – | – | – | –
6 | NCCCC[C@H](NC(=O)[C@H](Cc1cccc(CN)c1)NC(=O)c1ccccc1)C(=O)N[C@H](C(N)=O)c1ccccc1 | 82.4% | 68.6% | 5.6% | 11.2% | – | impermeable | 11800 nM | – | – | – | – | –
7 | N=C(N)c1ccc(C[C@H](NC(=O)CCc2ccccc2)C(=O)N[C@@H](CCCCN)C(=O)N[C@H](C(N)=O)c2ccccc2)cc1 | 101% | 67.7% | 24.7% | 4.4% | – | impermeable | 260 nM | Non-toxic | 58.8% | 160 nM | 22 min | –
8 | N=C(N)c1ccc(C[C@H](NC(=O)c2ccccc2)C(=O)N[C@@H](CCCCN)C(=O)N[C@H](C(N)=O)c2ccccc2)cc1 | 100% | 59.1% | 18% | 17.4% | – | impermeable | 440 nM | Non-toxic | 32.4% | 232 nM | – | –
9 | NCCCC[C@H](NC(=O)[C@H](Cc1ccncc1)NC(=O)c1ccccc1)C(=O)N[C@H](C(N)=O)c1ccccc1 (Bz-[4Pal]-Lys-[Phg]-NH2) | 12% | 0% | 3.8% | 0% | – | – | – | – | – | – | – | –
10 | N=C(N)Nc1ccc(C[C@H](NC(=O)c2ccc(C(F)(F)F)cc2)C(=O)N[C@@H](CCCCN)C(=O)N[C@H](C(N)=O)c2ccccc2)cc1 | 100% | 42.2% | inactive | 12.8% | – | impermeable | 690 nM | – | – | – | – | –
11 | N#Cc1cccc(C[C@H](NC(=O)c2ccccc2)C(=O)N[C@@H](CCCCN)C(=O)N[C@H](C(N)=O)c2ccccc2)c1 (Bz-[Phe(3-CN)]-Lys-[Phg]-NH2) | 29.6% | 15.6% | 4% | 0% | – | – | – | – | – | – | – | –
12 | NCCCC[C@H](NC(=O)[C@H](Cc1cccnc1)NC(=O)c1ccccc1)C(=O)N[C@H](C(N)=O)c1ccccc1 (Bz-[3Pal]-Lys-[Phg]-NH2) | 17.5% | 23.8% | 1.8% | 3.4% | – | – | – | – | – | – | – | –
13 | N=C(N)c1ccc([C@H](NC(=O)c2ccccc2)C(=O)N[C@@H](CCCCN)C(=O)N[C@H](C(N)=O)c2ccccc2)cc1 | 24.8% | 59.5% | 5.5% | 19.2% | – | – | – | – | – | – | – | –
14 | N=C(N)Nc1ccc(C[C@H](NC(=O)CCc2ccccc2)C(=O)N[C@@H](CCCCN)C(=O)N[C@H](C(N)=O)c2ccccc2)cc1 (Hydrocinnamoyl-[Phe(4-guanidino)]-Lys-[Phg]-NH2) | 101% | 44.3% | 6.4% | 23.6% | – | impermeable | 890 nM | Non-toxic | 8.8% | – | 18 min | –
15 | N=C(N)NCCC[C@H](NC(=O)CCc1ccccc1)C(=O)N[C@@H](CCCCN)C(=O)N[C@H](C(N)=O)c1ccccc1 (Hydrocinnamoyl-Arg-Lys-[Phg]-NH2) | 95.9% | 45.3% | 2.5% | 2.3% | – | – | 2700 nM | – | – | – | – | –
16 | N=C(N)Nc1cccc([C@H](NC(=O)c2ccccc2)C(=O)N[C@@H](CCCCN)C(=O)N[C@H](C(N)=O)c2ccccc2)c1 | 98.8% | 89.4% | 41.7% | 90.8% | – | impermeable | 3090 nM | – | – | – | – | 7100 nM
17 | CC(=N)Nc1ccc(C[C@H](NC(=O)c2ccccc2)C(=O)N[C@@H](CCCCN)C(=O)N[C@H](C(N)=O)c2ccccc2)cc1 | 76.6% | 34.2% | 7.7% | 0% | – | impermeable | 12700 nM | – | – | – | – | –
18 | NCCCC[C@H](NC(=O)[C@H](Cc1cccc(N)c1)NC(=O)c1ccccc1)C(=O)N[C@H](C(N)=O)c1ccccc1 | 28.9% | 23.7% | inactive | 4.7% | – | – | – | – | – | – | – | –
19 | N#Cc1ccc(C[C@H](NC(=O)c2ccccc2)C(=O)N[C@@H](CCCCN)C(=O)N[C@H](C(N)=O)c2ccccc2)cc1 (Bz-[Phe(4-CN)]-Lys-[Phg]-NH2) | 22% | 4.7% | 7.5% | 0.7% | – | – | – | – | – | – | – | –
20 | N=C(N)c1ccc(C[C@H](NC(=O)c2ccc(C(F)(F)F)cc2)C(=O)N[C@@H](CCCCN)C(=O)N[C@H](C(N)=O)c2ccccc2)cc1 | 99.8% | 69.9% | 50.3% | 43.4% | – | impermeable | 210 nM | Non-toxic | 38.2% | 139 nM | – | –
21 | N=C(N)c1cccc(C[C@H](NC(=O)c2ccc(C(F)(F)F)cc2)C(=O)N[C@@H](CCCCN)C(=O)N[C@H](C(N)=O)c2ccccc2)c1 | 95.8% | 76.1% | 66.6% | 27.1% | – | impermeable | 5810 nM | – | – | – | – | –
22 | N=C(N)NCCC[C@H](NC(=O)c1ccccc1)C(=O)N[C@@H](CCCCN)C(=O)N[C@H](C(N)=O)c1ccccc1 (Bz-Arg-Lys-[Phg]-NH2) | – | – | – | 0.5% | – | – | – | Non-toxic | 40.3% | – | – | –
23 | C[C@]12CC[C@H]3[C@@H](CCC4=CC(=O)CC[C@@]43C)[C@@H]1CC[C@@H]2O [TESTOSTERONE] | – | – | – | – | – | – | – | – | – | – | 63 min | –
